Active and inactive are the calls of the source. The rule behind the calls is not given here.
Experiments:
[1] = Metabolic stability in human HCT116 cells assessed as compound remaining at 30 uM after 12 hrs by HPLC analysis; type: ADME, cell-based, HCT-116; conditions: read-out: Stability
Method in brief: (§1)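 MCF-7 or HCT116 cells were seeded at 2×10^5 per well and grown 24 h at 37 °C, 5% CO2, then given 30 µM conjugate. At 1, 3, 6 and 12 h cells were PBS-washed, trypsinized, sonicated and filtered. Lysates were run on C18 HPLC (UV 340 nm). Each species is reported as a percentage of integrated peak area; peaks were identified by MALDI-TOF MS.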

[2] = Metabolic stability in human HCT116 cells assessed as compound remaining at 30 uM after 6 hrs by HPLC analysis; type: ADME, cell-based, HCT-116; conditions: read-out: Stability; method in brief: as §1
[3] = Metabolic stability in human HCT116 cells assessed as compound remaining at 30 uM after 3 hrs by HPLC analysis; type: ADME, cell-based, HCT-116; conditions: read-out: Stability; method in brief: as §1
[4] = Metabolic stability in human HCT116 cells assessed as compound remaining at 30 uM after 1 hr by HPLC analysis; type: ADME, cell-based, HCT-116; conditions: read-out: Stability; method in brief: as §1
[5] = Metabolic stability in human MCF7 cells assessed as compound remaining at 30 uM after 3 hrs by HPLC analysis; type: ADME, cell-based; conditions: read-out: Stability; method in brief: as §1
[6] = Metabolic stability in human MCF7 cells assessed as compound remaining at 30 uM after 6 hrs by HPLC analysis; type: ADME, cell-based; conditions: read-out: Stability; method in brief: as §1
[7] = Metabolic stability in human MCF7 cells assessed as compound remaining at 30 uM after 1 hr by HPLC analysis; type: ADME, cell-based; conditions: read-out: Stability; method in brief: as §1
[8] = Solubility of the compound in DMEM cell-free cell culture medium up to 100 uM; type: physicochemical
Method in brief: (§2)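 DMSO stocks ([…]–10 mM) were serially diluted into PBS pH 7.4 or DMEM with 10% FBS to final 0.5, 5, 25, 50, 100, 200 µM (2% DMSO) and 300 µM (3% DMSO). Solubility was judged by forward light scattering in a laser nephelometer.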

[9] = Solubility of the compound in PBS buffer at 0.5 to 300 uM; type: physicochemical; method in brief: as §2
[10] = Drug degradation in DMEM cell-free cell culture medium assessed as formation of quercetin at 50 uM after 1 hr by HPLC analysis; type: physicochemical
Method in brief: (§3)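 Conjugates diluted from a 10 mM DMSO stock to 50 µM final in cell-free culture medium (DMEM with 10% FBS), held at 37 °C. Samples were taken at 0, 1, 3, 6, 12, 24, 48 and 96 h, vortexed, and run on C18 reverse-phase HPLC with an acetonitrile/0.1% formic acid gradient at 1 mL/min, detected by UV at 340 nm.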

[11] = Half life of the compound in DMEM cell-free cell culture medium at 50 uM by HPLC analysis; type: physicochemical; method in brief: as §3
[12] = Half life of the compound in PBS buffer at pH 7.4 at 50 uM by HPLC analysis; type: physicochemical
Method in brief: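 Compound at 50 µM in PBS pH 7.4, incubated at 37 °C. Aliquots were drawn at 0, 1, 3, 6, 12, 24, 48 and 96 h and analysed by C18 reverse-phase HPLC with an acetonitrile/0.1% formic acid gradient, detected by UV at 340 nm.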

[13] = test system: HCT-116; experiment: Cytotoxicity against human HCT116 cells at 1 to 100 uM after 12 hrs by MTT assay; type: functional, cell-based
Method in brief: (§4)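 MCF-7 or HCT116 cells were seeded at 5×10^3 per well in DMEM with 10% FBS and grown 1 day at 37 °C, 5% CO2. Compounds in 1% DMSO were added at 1, 5, 10, 50, 100 or 250 µM. Viability was read by MTT after 12 h; each assay was done three times.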

[14] = test system: MCF7; experiment: Drug metabolism in human MCF7 cells assessed as quercetin level at 30 uM after 12 hrs by HPLC analysis; type: ADME, cell-based; conditions: mcf7, 12 h; method in brief: as §1
[15] = test system: MCF7; experiment: Cytotoxicity against human MCF7 cells at 1 to 100 uM after 12 hrs by MTT assay; type: functional, cell-based; method in brief: as §4
[16] = test system: MCF7; experiment: Metabolic stability in human MCF7 cells assessed as compound remaining at 30 uM after 12 hrs by HPLC analysis; type: ADME, cell-based; conditions: mcf7, 12 h; method in brief: as §1
[17] = test system: HCT-116; experiment: Drug metabolism in human HCT116 cells assessed as quercetin sulfate level at 30 uM after 1 hr by HPLC analysis; type: ADME, cell-based; conditions: hct-116, 1 h; method in brief: as §1
[18] = test system: MCF7; experiment: Drug metabolism in human MCF7 cells assessed as quercetin sulfate level at 30 uM after 12 hrs by HPLC analysis; type: ADME, cell-based; conditions: mcf7, 12 h; method in brief: as §1
[19] = test system: MCF7; experiment: Drug metabolism in human MCF7 cells assessed as quercetin sulfate level at 30 uM after 3 hrs by HPLC analysis; type: ADME, cell-based; conditions: mcf7, 3 h; method in brief: as §1
[20] = test system: MCF7; experiment: Drug metabolism in human MCF7 cells assessed as quercetin sulfate level at 30 uM after 1 hr by HPLC analysis; type: ADME, cell-based; conditions: mcf7, 1 h; method in brief: as §1
[21] = test system: HCT-116; experiment: Drug metabolism in human HCT116 cells assessed as methyl quercetin level at 30 uM after 12 hrs by HPLC analysis; type: ADME, cell-based; conditions: hct-116, 12 h; method in brief: as §1
[22] = test system: HCT-116; experiment: Drug metabolism in human HCT116 cells assessed as methyl quercetin level at 30 uM after 6 hrs by HPLC analysis; type: ADME, cell-based; conditions: hct-116, 6 h; method in brief: as §1
[23] = test system: HCT-116; experiment: Drug metabolism in human HCT116 cells assessed as methyl quercetin level at 30 uM after 3 hrs by HPLC analysis; type: ADME, cell-based; conditions: hct-116, 3 h; method in brief: as §1
[24] = test system: MCF7; experiment: Drug metabolism in human MCF7 cells assessed as methyl quercetin level at 30 uM after 12 hrs by HPLC analysis; type: ADME, cell-based; conditions: mcf7, 12 h; method in brief: as §1
[25] = test system: HCT-116; experiment: Drug metabolism in human HCT116 cells assessed as methyl quercetin level at 30 uM after 1 hr by HPLC analysis; type: ADME, cell-based; conditions: hct-116, 1 h; method in brief: as §1
[26] = test system: HCT-116; experiment: Drug metabolism in human HCT116 cells assessed as quercetin-glucuronide level at 30 uM after 12 hrs by HPLC analysis; type: ADME, cell-based; conditions: hct-116, 12 h; method in brief: as §1
[27] = test system: MCF7; experiment: Drug metabolism in human MCF7 cells assessed as methyl quercetin level at 30 uM after 1 hr by HPLC analysis; type: ADME, cell-based; conditions: mcf7, 1 h; method in brief: as §1
[28] = test system: HCT-116; experiment: Drug metabolism in human HCT116 cells assessed as quercetin-glucuronide level at 30 uM after 6 hrs by HPLC analysis; type: ADME, cell-based; conditions: hct-116, 6 h; method in brief: as §1
[29] = test system: HCT-116; experiment: Drug metabolism in human HCT116 cells assessed as quercetin-glucuronide level at 30 uM after 3 hrs by HPLC analysis; type: ADME, cell-based; conditions: hct-116, 3 h; method in brief: as §1
[30] = test system: MCF7; experiment: Drug metabolism in human MCF7 cells assessed as quercetin-glucuronide level at 30 uM after 12 hrs by HPLC analysis; type: ADME, cell-based; conditions: mcf7, 12 h; method in brief: as §1
[31] = test system: MCF7; experiment: Drug metabolism in human MCF7 cells assessed as quercetin-glucuronide level at 30 uM after 1 hr by HPLC analysis; type: ADME, cell-based; conditions: mcf7, 1 h; method in brief: as §1

CC(C)OC(=O)OCOc1cc(O)c2c(=O)c(O)c(-c3ccc(O)c(O)c3)oc2c1
remaining at 12 h, 30 µM [1]: 12% | remaining at 6 h, 30 µM [2]: 18% | remaining at 3 h, 30 µM [3]: 34% | remaining at 1 h, 30 µM [4]: 65% | remaining at 3 h, 30 µM [5]: 6% | remaining at 6 h, 30 µM [6]: 2% | remaining at 1 h, 30 µM [7]: 51% | solubility [8]: soluble | solubility [9]: Insoluble | Drug degradation [10]: Active | half-life at 50 µM [11]: 1 h | half-life at 50 µM [12]: > 96 h | Activity [13]: Active | Stability [14]: Stable | Activity [15]: Active | Stability [16]: Stable | Stability [17]: Stable | Stability [18]: Stable | Stability [19]: Stable | Stability [20]: Stable | Stability [21]: Stable | Stability [22]: Stable | Stability [23]: Stable | Stability [24]: Stable | Stability [25]: Stable | Stability [26]: Stable | Stability [27]: Stable | Stability [28]: Stable | Stability [29]: Stable | Stability [30]: Stable | Stability [31]: Stable

O=c1c(O)c(-c2ccc(O)c(O)c2)oc2cc(O)cc(O)c12 [QUERCETIN]
half-life at 50 µM [11]: < 0.5 h | half-life at 50 µM [12]: 10 h | Activity [13]: Active | Activity [15]: Active

Source: ChEMBL document CHEMBL2396515, “Quercetin-POC conjugates: Differential stability and bioactivity profiles between breast cancer (MCF-7) and colorectal carcinoma (HCT116) cell lines” (Bioorg Med Chem, 2013)
